From article PMC4642656 (Journal of Ethnopharmacology, 2015)
Read-outs that look alike come from different tables or passages of the source.

Assays:
Format in all cases: cell-based
[1] = system: Plasmodium falciparum chloroquine-resistant (W2) strain; experiment: Antiplasmodial assay
In short: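 Asexual erythrocytic-stage P. falciparum W2 was kept in continuous in vitro culture. It was tested by modified semiautomated microdilution for inhibition of [G-3H]hypoxanthine incorporation. Cells were harvested onto glass-fibre filters and counted by liquid scintillation as cpm per well at each drug concentration, expressed as % of untreated controls. IC50 was taken from nonlinear regression of the dose-response curve.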

[2] = system: Plasmodium falciparum chloroquine-sensitive (D6) strain; experiment: Antiplasmodial assay; details: for IC50: Plasmodium falciparum
[3] = system: mouse breast cancer (4T1) cells; experiment: MTT cytotoxicity assay, 4T1 cells
[4] = system: human larynx carcinoma (HEp2) cells; experiment: MTT cytotoxicity assay, HEp2 cells
[5] = Mus musculus, 4T1, 48 h, read-out: IC50 4T1, 4T1 cells, MTT, 48 h
[6] = Homo sapiens, HEp-2, 48 h, read-out: IC50 HEp2, HEp2 cells, MTT, 48 h
[7] = read-out: IC50 4T1, 4T1 cells, MTT, 48 h
[8] = read-out: IC50 HEp2, HEp2 cells, MTT, 48 h

Row | SMILES | IC50 ([1]; W2, read-out: IC50 W2) | IC50 ([2]; D6, read-out: IC50 D6) | IC50 [3, 5] | IC50 [4, 6] | IC50 [3, 7] | IC50 [4, 8] | IC50 ([4]; read-out: IC50 HEp2, HEp2 cells, MTT, 48 h, listed as niloticin (8)) | IC50 ([1]; W2, read-out: IC50 W2 (chloroquine)) | IC50 ([2]; D6, read-out: IC50 D6 (chloroquine)) | SI: selectivity index [IC50 vero/IC50 (D6)] ([2]; Table 1)
1 | CC(=O)O[C@H]1C[C@@H]2[C@@]3(C)CCC(=O)C(C)(C)[C@@H]3C[C@@H](O)[C@@]2(C)C2=CC[C@@H](c3ccoc3)[C@@]21C [Mzikonone (3), mzikonone] | 40.5 ± 3.7 µM | 36.6 ± 0.8 µM | 38.8 ± 0.4 µM | 59.3 ± 1 µM | – | – | – | – | – | –
2 | C[C@H](C[C@@H](O)[C@@H]1OC1(C)C)[C@@H]1CC[C@]2(C)C3=CC[C@H]4C(C)(C)C(=O)CC[C@]4(C)[C@H]3CC[C@@]12C [Niloticin (8), niloticin] | 77 ± 5.7 µM | 48.2 ± 2.3 µM | < 20 µM | – | 14.5 ± 0.5 µM | 6.9 ± 0.6 µM | < 20 µM | – | – | –
3 | CCN(CC)CCCC(C)Nc1ccnc2cc(Cl)ccc12 (stereo not shown) [Chloroquine, reference compound] | – | – | – | – | – | – | – | 0.108 µM | 0.0077 µM | 5701
4 | CC(=O)O[C@@H]1C[C@H]2C(C)(C)C(=O)C=C[C@]2(C)[C@H]2CC[C@]3(C)C(=CC[C@H]3c3ccoc3)[C@@]21C [Azadirone (1), azadirone] | 29.6 ± 1 µM | 23.4 ± 0.2 µM | < 20 µM | < 20 µM | 14.4 µM | 12.8 µM | – | – | – | –
